Assay [1] in a line: Binding affinity to 6His-TEV-SH-HRas(1 to 166) (unknown origin)/6His-TEV-SH-SOS (unknown origin) complex by nuclear magnetic resonance analysis. Also on record: species or system Homo sapiens.
For assay [2], the species on record is Homo sapiens. In words: Inhibition of SOS (unknown origin) at 200 uM incubated for 2.5 hrs followed by KRas-GDP addition measured after 4 hrs by HTRF method. Summed up: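 SOS preincubated with compound (200 μM final during preincubation) 2.5 h ambient; streptavidin-europium then biotin-KRas-GDP added, 4 h. GST-Raf/anti-GST-XL665 plus GTPγS started exchange; final 3 nM KRas, 1 µM SOS, 1 μM GTPγS. HTRF read at 60 min; inhibition relative to DMSO (0%) and no-KRas (100%) controls.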

Assay [3] deals with GTPase KRas (Homo sapiens) (UniProt P01116). In words: Inhibition of biotinylated KRas-GDP (unknown origin) at 200 uM incubated for 2.5 hrs followed by SOS addition measured after 4 hrs by HTRF method. Summed up:
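Biotin-KRas-GDP preincubated with compound (200 μM final during preincubation) 2.5 h ambient; streptavidin-europium then SOS added, 4 h equilibration. GST-Raf/anti-GST-XL665 premix plus GTPγS added to start exchange; final 3 nM KRas, 1 µM SOS, 1 μM GTPγS, 10 nM GST-Raf. HTRF read at 60 min (665/615 nm); inhibition relative to DMSO (0%) and no-KRas (100%) controls.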

The species entered for assay [4] is Homo sapiens. In words: Inhibition of Kras:GDP:SOS complex (unknown origin) at 200 uM after 2.5 hrs by HTRF method. In outline:
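Biotin-KRas-GDP plus SOS preincubated with compound (200 μM final during preincubation) 2.5 h ambient; streptavidin-europium in DTT-containing buffer added, 4 h. GST-Raf/anti-GST-XL665 plus GTPγS then added; final 3 nM KRas, 1 µM SOS, 1 μM GTPγS. HTRF read at 60 min; inhibition relative to DMSO (0%) and no-KRas (100%) controls.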

In assay [5] the test system is GTPase KRas (Homo sapiens), P01116 [G12V]. The assay is described as follows: Time dependent inhibition of KRas G12V mutant (unknown origin) assessed as SOS-mediated MANT-dGDP displacement at 200 uM by microplate reader analysis. Summed up: (§1)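 KRas (WT, G12V or G12C) preequilibrated 4 h with SOS and MANT-dGDP in HEPES/NaCl/MgCl2/Tween-20 buffer; added to compound (200 μM final). Fluorescence read kinetically (ex 350/em 450 nm) to 85 min; each well referenced to time zero and to DMSO controls.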

Assay [6] deals with GTPase KRas (Homo sapiens) (UniProt P01116). The assay is described as follows: Time dependent inhibition of wild-type KRas (unknown origin) assessed as SOS-mediated MANT-dGDP displacement at 200 uM by microplate reader analysis. Summed up: as §1
In assay [7] the test system is GTPase KRas (Homo sapiens), P01116 [G12C]. The assay is described as follows: Time dependent inhibition of KRas G12C mutant (unknown origin) assessed as SOS-mediated MANT-dGDP displacement at 200 uM by microplate reader analysis. In outline: as §1

Among the data in ChEMBL document CHEMBL3414570, “Small molecule binding sites on the Ras:SOS complex can be exploited for inhibition of Ras activation” (J Med Chem, 2015) are Kd and inhibition values, retold here.

The source made the active and inactive calls. The calls are words filed in the database; no cut-off is given here.

GTPase KRas (Homo sapiens), sequence (P01116 whole entry, looked up): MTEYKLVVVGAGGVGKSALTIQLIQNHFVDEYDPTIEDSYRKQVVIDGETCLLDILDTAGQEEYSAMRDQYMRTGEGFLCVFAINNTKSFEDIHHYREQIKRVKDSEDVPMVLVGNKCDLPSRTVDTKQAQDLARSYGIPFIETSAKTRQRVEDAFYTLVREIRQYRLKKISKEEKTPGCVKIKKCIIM
GTPase KRas (Homo sapiens), P01116 [G12C], sequence (P01116 whole entry G12C): as the sequence (P01116 whole entry, looked up) above, with G12C counted along it
GTPase KRas (Homo sapiens), P01116 [G12V], sequence (P01116 whole entry G12V): as the sequence (P01116 whole entry, looked up) above, with G12V counted along it

Consider `Nc1ccc(S(=O)(=O)N2CCCCC2=O)cc1`, for which, in assay [1], the affinity, expressed as Kd, was 3000 µM.

In turn, `CSc1nc(-c2c(C)cccc2C)nc(N2CCNCC2)n1` came in with a dissociation constant Kd in assay [1] of 1600 µM.

Turning to `CCN1C(=O)C=C(c2cccc(CN)c2)C1=O`, the inhibition entry (in the assay filed under Homo sapiens [2]; in assay [3]; in the assay listed under Homo sapiens [4]) was “inactive” throughout.

With `Nc1ccc(S(=O)(=O)NC(=O)C2CC2)cc1`, the Kd in assay [1] came out at 6000 µM.

The molecule `OC1(c2ccc(Br)cc2)CCNCC1` had a Kd in assay [1] of 1700 µM.

On to `COc1ccc(S(=O)(=O)Nc2nccs2)cc1`, for which the Kd in assay [1] worked out at 6000 µM.

On to `O=C1C=CC(=O)N1C1CCS(=O)(=O)C1` (stereo not drawn), for which the inhibition entry in the assay filed under Homo sapiens [2] is “inactive”. In addition, the inhibition in the assay filed under Homo sapiens [4] was determined as 40%.

Take `CCN1C(=O)C=C(c2cc(C#N)cc(C(=O)O)c2)C1=O`: the inhibition result (in the assay listed under Homo sapiens [2]; in assay [3]; in the assay listed under Homo sapiens [4]) was “inactive” in each case.

As for `Brc1ccc2cc[nH]c2c1`, the Kd in assay [1] was 6000 µM.

For the molecule `CCN1C(=O)C=C(c2cccc(C(N)=O)c2)C1=O`, the inhibition entry (in the assay filed under Homo sapiens [2]; in assay [3]; in the assay filed under Homo sapiens [4]) was “inactive” each time. Besides, the inhibition result in assay [5], in assay [6] and in assay [7] was “Active” throughout.

With `CCN1C(=O)C=C(c2cc(Cl)cc(C(N)=O)c2)C1=O`, in the assay listed under Homo sapiens [2], the inhibition entry is “inactive”. The same molecule had an inhibition in the assay filed under Homo sapiens [4] of 40%.

With `Brc1ccc(CN2CCCC2)cc1`, in assay [1], binding was characterised by a dissociation constant (Kd) of 1300 µM.
